Source: ChEMBL document CHEMBL4699593, “Identification of 2,4-Disubstituted Imidazopyridines as Hemozoin Formation Inhibitors with Fast-Killing Kinetics and In Vivo Efficacy in the Plasmodium falciparum NSG Mouse Model” (J Med Chem, 2020)
≈ marks a conversion by molar mass, not a printed value.

Assays:
Plasmodium falciparum [1] = test: Antiplasmodial activity against multidrug-sensitive asexual blood stage Plasmodium falciparum NF54 strain assessed as reduction in parasite growth after 72 hrs by NBT reagent based LDH assay; type: functional, organism-based; settings: NF54, 72 h
Plasmodium falciparum [2] = test: Antiplasmodial activity against multidrug-resistant asexual blood stage Plasmodium falciparum K1 strain assessed as reduction in parasite growth after 72 hrs by NBT reagent based LDH assay; type: functional, organism-based; settings: K1, 72 h
Outline: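 Asexual blood-stage K1 (multidrug-resistant) parasites were read out by the parasite lactate dehydrogenase (pLDH) assay. […] Most individual values varied less than 2× (maximum 3×).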

[3] = Aqueous solubility of compound in phosphate buffer saline at pH 6.5 incubated for 20 hrs under shaking condition by shake-flask method based HPLC-DAD analysis; type: physicochemical; settings: phosphate buffered saline
Outline: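 Equilibrium aqueous solubility was measured at pH 6.5 using a miniaturized shake-flask method.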

CHO = test: Cytotoxicity against CHO cells assessed as reduction in cell viability by MTT assay; type: cell-based, Cricetulus griseus; settings: chinese hamster
Outline: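 Cytotoxicity was measured in Chinese hamster ovary (CHO) cells and reported as CC50. The selectivity index is CC50 divided by NF54 IC50.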

[4] = Cmax in Balb/C mouse at 2 mg/kg, iv by LC-MS/MS analysis; type: ADME, organism-based; design: route intravenous, dose 2 mg/kg; settings: in vivo
Outline: (§1)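 Healthy Balb/c mice dosed i.v. or orally. Parameters come from non-compartmental analysis of compound concentration over time. […] Clearance is blood clearance (CL_b).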

[5] = Cmax in Balb/C mouse at 10 mg/kg, po by LC-MS/MS analysis; type: ADME, organism-based; design: route oral, dose 10 mg/kg; settings: in vivo; outline: as §1
[6] = Tmax in Balb/C mouse at 10 mg/kg, po by LC-MS/MS analysis; type: ADME, organism-based; settings: in vivo
Outline: (§2)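 Healthy Balb/c mice were given the compound i.v. or orally. Parameters come from non-compartmental analysis: AUC from 0 h to t_last, blood clearance, volume at steady state, terminal half-life, Tmax. Oral bioavailability F is derived from the i.v. and p.o. data.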

[7] = Terminal half life in Balb/C mouse at 2 mg/kg, iv by LC-MS/MS analysis; type: ADME, organism-based; settings: in vivo, read-out: beta t1/2 (converted); outline: as §2
[8] = Terminal half life in Balb/C mouse at 10 mg/kg, po by LC-MS/MS analysis; type: ADME, organism-based; settings: in vivo, read-out: beta t1/2 (converted); outline: as §2
[9] = Clearance in Balb/C mouse blood at 2 mg/kg, iv by LC-MS/MS analysis; type: ADME, organism-based; settings: whole blood; outline: as §1
[10] = Volume of distribution at steady state in Balb/C mouse at 2 mg/kg, iv by LC-MS/MS analysis; type: ADME, organism-based; settings: in vivo, read-out: Vdss; outline: as §2
[11] = AUC (0 to t) in Balb/C mouse at 2 mg/kg, iv by LC-MS/MS analysis; type: ADME, organism-based; design: dose 2 mg/kg; settings: in vivo; outline: as §1
[12] = AUC (0 to t) in Balb/C mouse at 10 mg/kg, po by LC-MS/MS analysis; type: ADME, organism-based; design: dose 10 mg/kg; settings: in vivo; outline: as §1
[13] = Oral bioavailability in Balb/C mouse at 10 mg/kg by LC-MS/MS analysis; type: ADME, organism-based; settings: in vivo; outline: as §2
[14] = Ratio of unbound average drug concentration in Balb/c mouse at 10 mg/kg, po measured at 24 hrs to IC50 for antiplasmodial activity against multidrug-sensitive Plasmodium falciparum NF54 asexual blood stage assessed as reduction in parasite growth after 72 hrs by LDH assay; type: organism-based; settings: in vivo
[15] = Tmax in Balb/C mouse at 5 mg/kg, po by LC-MS/MS analysis; type: ADME, organism-based; settings: in vivo; outline: as §2
[16] = Cmax in Balb/C mouse at 5 mg/kg, po by LC-MS/MS analysis; type: ADME, organism-based; design: route oral, dose 5 mg/kg; settings: in vivo; outline: as §1
[17] = Terminal half life in Balb/C mouse at 5 mg/kg, po by LC-MS/MS analysis; type: ADME, organism-based; settings: in vivo, read-out: beta t1/2 (converted); outline: as §2
[18] = AUC (0 to t) in Balb/C mouse at 5 mg/kg, po by LC-MS/MS analysis; type: ADME, organism-based; design: dose 5 mg/kg; settings: in vivo; outline: as §1
[19] = Oral bioavailability in Balb/C mouse at 5 mg/kg by LC-MS/MS analysis; type: ADME, organism-based; settings: in vivo; outline: as §2
[20] = Ratio of unbound average drug concentration in Balb/c mouse at 5 mg/kg, po measured at 24 hrs to IC50 for antiplasmodial activity against multidrug-sensitive Plasmodium falciparum NF54 asexual blood stage assessed as reduction in parasite growth after 72 hrs by LDH assay; type: organism-based; settings: in vivo

CN1CCN(CC2CCN(c3cncc4[nH]c(-c5cc(F)cc(F)c5)nc34)CC2)CC1
IC50 (Plasmodium falciparum [1]): 130 nM | IC50 (Plasmodium falciparum [2]): 330 nM | solubility thermodynamic at 20 h [3]: 125 µM (≈ 53.3 µg/mL) | CC50 (CHO): 46000 nM | Cmax [4]: 100 nM | Cmax [5]: 400 nM | Tmax [6]: 3.5 h | half-life [7]: 6.9 h | half-life [8]: 4.9 h | clearance [9]: 71.8 mL/min/kg | Vd [10]: 51 L/kg | AUCt [11]: 0.967 µM·h | AUCt [12]: 3.57 µM·h | bioavailability [13]: 73% | Ratio [14]: 0.3

CN1CCN(c2nccc3nc(-c4ccc(F)c(F)c4)[nH]c23)CC1
Tmax [15]: 0.7 h | IC50 (Plasmodium falciparum [1]): 240 nM | IC50 (Plasmodium falciparum [2]): 500 nM | solubility thermodynamic at 20 h [3]: 130 µM (≈ 42.8 µg/mL) | Cmax [4]: 1000 nM | Cmax [16]: 1100 nM | half-life [7]: 5.9 h | half-life [17]: 5.4 h | clearance [9]: 27.3 mL/min/kg | Vd [10]: 9 L/kg | AUCt [11]: 3.58 µM·h | AUCt [18]: 3.25 µM·h | bioavailability [19]: 36% | Ratio [20]: 0.1
